Data set [1] in a line: Inhibition of testosterone synthesis in human NCI-H295R cells by Enzyme immunoassay. The format is functional, cell-based. An outline of the steps: (§1)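 H295R adrenocortical cells grown in DMEM/F12 with 2.5% Nu-serum and 1% ITS-plus, seeded at 5×10^4 per well for three nights, then primed two nights with 20 µM forskolin. Cells washed, then exposed overnight to compound in DMEM/F12 with 1% ITS-plus and 20 µM forskolin. Cortisol, testosterone, aldosterone and corticosterone in the supernatant measured by competitive EIA against a calibration curve; triplicate, mean ± SEM.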

The nature of data set [2]: Inhibition of corticosterone synthesis in human NCI-H295R cells by Enzyme immunoassay. The format is functional, cell-based. An outline of the steps:
as §1

A short description of data set [3]: Inhibition of cortisol synthesis in human NCI-H295R cells by Enzyme immunoassay. The format is functional, cell-based. In short, it runs like this: as §1
Data set [4] can be described thus: Inhibition of aldosterone synthesis in human NCI-H295R cells by Enzyme immunoassay. The format is functional, cell-based. An outline of the steps:
as §1

The nature of data set [5]: Inhibition of testosterone synthesis in human NCI-H295R cells at 10 uM by Enzyme immunoassay relative to control. The format is functional. An outline of the steps:
as §1

For data set [6], the target named is Cholesterol 24-hydroxylase (Homo sapiens, UniProt Q9Y6A2). Put plainly: Inhibition of full length N-terminal his6-tagged human CH24H (28 to 494 residues) expressed in Escherichia coli DH5alpha using [14C] cholesterol as substrate preincubated for 15 mins followed by substrate addition and measured after 5 min in presence of beta-NADPH.
In the next data set the target is CYP3A4 (Homo sapiens, UniProt P08684). Put plainly: Inhibition of CYP3A4 (unknown origin) at 10 uM using testosterone as substrate incubated for 60 mins by LC-MS/MS analysis relative to control. The format is ADME. The conditions noted are these: probe testosterone. An outline of the steps: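 CYP3A4-expressing microsomes in 50 mmol/L phosphate buffer (pH 7.4) with an NADPH-generating system (MgCl2, β-NADP+, glucose-6-phosphate, G6P dehydrogenase). Testosterone was the substrate and test compound was 10 µmol/L, with final solvent at 0.5%. Incubated 60 min, stopped with acetonitrile, and 6β-hydroxytestosterone read by LC/MS/MS. Run in triplicate; reported as % activity remaining versus an inhibitor-free control.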

A short description of data set [7]: Metabolic stability in human liver microsome assessed as clearance at 1 uM incubated for 15 to 30 mins in presence of NADPH by LC-MS/MS analysis. The conditions noted are these: liver microsomes, time 15-30 min, read-out: CLH. The format is ADME. An outline of the steps: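 Human liver microsomes (0.2 mg protein/mL) were mixed with compound (1 µM) in phosphate buffer (pH 7.4) and started with an NADPH-generating system. Incubated at 37 °C for 15 and 30 min, with zero-time samples as controls, then stopped with acetonitrile. Remaining compound in the supernatant was measured by LC/MS/MS.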
On the technique in general: Microsomes from liver hold many membrane-bound enzymes, among them those of drug oxidation.

For another data set, the target named is T1, Cytochrome P450 2C8 (Homo sapiens, UniProt P10632).
T1 sequence (P10632 whole entry): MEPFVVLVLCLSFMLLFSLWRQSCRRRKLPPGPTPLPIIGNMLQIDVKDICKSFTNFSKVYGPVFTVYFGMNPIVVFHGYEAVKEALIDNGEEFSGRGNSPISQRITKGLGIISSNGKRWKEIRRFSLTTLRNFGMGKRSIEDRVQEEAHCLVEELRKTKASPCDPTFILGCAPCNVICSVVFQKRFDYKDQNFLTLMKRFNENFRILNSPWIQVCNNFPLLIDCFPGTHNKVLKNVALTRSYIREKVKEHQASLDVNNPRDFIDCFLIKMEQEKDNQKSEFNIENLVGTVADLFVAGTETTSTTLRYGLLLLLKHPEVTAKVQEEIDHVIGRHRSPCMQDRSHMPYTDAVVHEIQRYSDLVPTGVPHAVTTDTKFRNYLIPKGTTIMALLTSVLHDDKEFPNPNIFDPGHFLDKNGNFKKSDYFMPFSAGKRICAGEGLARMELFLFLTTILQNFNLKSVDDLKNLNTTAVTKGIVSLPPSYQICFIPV
Put plainly: Inhibition of CYP2C8 (unknown origin) using amodiaquine as substrate incubated for 10 to 20 mins in presence of NADPH-generating system by LC-MS/MS analysis. The format is ADME. An outline of the steps: (§2)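 Recombinant CYP-expressing microsomes (CYP1A2, 2C8, 2C9, 2C19, 2D6, 3A4) in 50 mM phosphate buffer pH 7.4 with NADPH-generating system. Substrates: phenacetin, amodiaquine, tolbutamide, (S)-mephenytoin, bufuralol, testosterone, respectively. Test compounds at 1–100 µM final, 0.5% final solvent. Incubated 10–20 min at 37 °C in duplicate, stopped with acetonitrile. Metabolite peaks read by LC/MS/MS; activity given as % remaining versus no-inhibitor control.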

For a further data set, the target named is Cytochrome P450 2C9 (Homo sapiens, UniProt P11712). The experiment in a line: Inhibition of CYP2C9 (unknown origin) using tolbutamide as substrate incubated for 10 to 20 mins in presence of NADPH-generating system by LC-MS/MS analysis. The format is ADME. An outline of the steps: as §2
The next data set has as its target T2, Cytochrome P450 1A2 (Homo sapiens, UniProt P05177).
T2 sequence (P05177 whole entry): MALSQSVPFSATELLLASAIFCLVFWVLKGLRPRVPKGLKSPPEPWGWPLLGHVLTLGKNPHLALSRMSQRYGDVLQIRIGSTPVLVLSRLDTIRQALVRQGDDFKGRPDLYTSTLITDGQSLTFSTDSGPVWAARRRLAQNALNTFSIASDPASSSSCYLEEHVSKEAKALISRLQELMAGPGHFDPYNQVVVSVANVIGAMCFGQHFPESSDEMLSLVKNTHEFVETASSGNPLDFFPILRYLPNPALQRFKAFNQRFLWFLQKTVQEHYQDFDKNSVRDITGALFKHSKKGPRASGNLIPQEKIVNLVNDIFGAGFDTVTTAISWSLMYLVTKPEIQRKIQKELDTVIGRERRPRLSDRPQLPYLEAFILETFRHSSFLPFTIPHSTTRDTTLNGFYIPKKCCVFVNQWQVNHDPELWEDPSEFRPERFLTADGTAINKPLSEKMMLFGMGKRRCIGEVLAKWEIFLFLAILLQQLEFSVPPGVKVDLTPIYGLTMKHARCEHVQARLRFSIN
The experiment in a line: Inhibition of CYP1A2 (unknown origin) using phenacetin as substrate incubated for 10 to 20 mins in presence of NADPH-generating system by LC-MS/MS analysis. The format is ADME. In short, it runs like this: as §2

The nature of data set [8]: Drug concentration in po dosed C57BL/6N mouse brain measured upto 24 hrs by LC-MS analysis. The format is ADME, organism-based. The conditions noted are these: in vivo, dose 1-10 mg/kg. An outline of the steps: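 Female C57BL/6N mice, 7–8 weeks, 3 per group; single oral gavage at 1, 3 and 10 mg/kg in 0.5% aqueous methylcellulose (10 mL/kg). Brains taken at 0.5–24 h (from 0.25 h at 10 mg/kg) and homogenized in about 4-fold saline. Homogenate mixed with acetonitrile plus internal standard, centrifuged, and quantified by LC-MS/MS in MRM mode (m/z 374.20→183.10).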

The subject of data set [9] is Mus musculus. Put plainly: In vivo inhibition of […] CH24H in po dosed C57BL/6N mouse brain assessed as reduction in 24HC level measured upto 24 hrs. The format is functional, organism-based. The conditions noted are these: dose 1-10 mg/kg. In short, it runs like this:
(§3)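 Female C57BL/6N mice, 7–8 weeks, 3 per group; single oral gavage in 0.5% aqueous methylcellulose (10 mL/kg) at 1, 3 or 10 mg/kg. Brains collected up to 24 h after dosing and homogenized in about 4-fold saline. 24HC extracted with acetonitrile/methanol/formic acid, quantified by UPLC on a C18 column at 40 °C, and expressed as % of control; mean + SD.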

The subject of data set [10] is Mus musculus. The experiment in a line: In vivo inhibition of […] CH24H in C57BL/6N mouse brain assessed as reduction in 24HC level at 10 mg/kg, po measured after 24 hrs relative to control. The format is functional. In short, it runs like this: as §3
The test system of data set [11] is Mus musculus. The experiment in a line: In vivo inhibition of […] CH24H in C57BL/6N mouse brain assessed as reduction in 24HC level at 3 mg/kg, po measured after 24 hrs relative to control. The format is functional. An outline of the steps:
as §3

Data set [12] in a line: Inhibition of corticosterone synthesis in human NCI-H295R cells at 10 uM by Enzyme immunoassay relative to control. The format is functional. In short, it runs like this:
as §1

A short description of data set [13]: Inhibition of cortisol synthesis in human NCI-H295R cells at 10 uM by Enzyme immunoassay relative to control. The format is functional. In short, it runs like this: as §1
Data set [14] in a line: Inhibition of aldosterone synthesis in human NCI-H295R cells at 10 uM by Enzyme immunoassay relative to control. The format is functional. An outline of the steps: as §1
A further data set has as its target Cytochrome P450 2D6 (Homo sapiens, UniProt P10635). Put plainly: Inhibition of CYP2D6 (unknown origin) using bufuralol as substrate incubated for 10 to 20 mins in presence of NADPH-generating system by LC-MS/MS analysis.
For a further data set, the target named is Cytochrome P450 2C19 (Homo sapiens, UniProt P33261). Put plainly: Inhibition of CYP2C19 (unknown origin) using (S)-mephenytoin as substrate incubated for 10 to 20 mins in presence of NADPH-generating system by LC-MS/MS analysis.

Bounds are passed on as bounds.

Cytochrome P450 2C9, sequence (P11712 whole entry): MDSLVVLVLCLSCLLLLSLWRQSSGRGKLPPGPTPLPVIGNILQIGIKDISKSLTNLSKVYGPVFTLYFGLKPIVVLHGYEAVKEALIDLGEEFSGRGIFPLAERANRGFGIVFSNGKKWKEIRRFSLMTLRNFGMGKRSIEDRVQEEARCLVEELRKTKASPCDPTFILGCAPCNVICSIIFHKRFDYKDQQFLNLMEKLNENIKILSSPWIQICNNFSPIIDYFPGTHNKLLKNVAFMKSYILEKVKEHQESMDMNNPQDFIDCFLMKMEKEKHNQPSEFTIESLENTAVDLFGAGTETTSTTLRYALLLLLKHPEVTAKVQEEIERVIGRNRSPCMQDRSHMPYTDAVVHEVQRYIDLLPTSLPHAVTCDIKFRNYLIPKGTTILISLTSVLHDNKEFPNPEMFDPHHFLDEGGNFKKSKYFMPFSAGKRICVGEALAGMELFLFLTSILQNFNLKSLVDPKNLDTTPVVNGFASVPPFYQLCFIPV
Cytochrome P450 2D6, sequence (P10635 whole entry): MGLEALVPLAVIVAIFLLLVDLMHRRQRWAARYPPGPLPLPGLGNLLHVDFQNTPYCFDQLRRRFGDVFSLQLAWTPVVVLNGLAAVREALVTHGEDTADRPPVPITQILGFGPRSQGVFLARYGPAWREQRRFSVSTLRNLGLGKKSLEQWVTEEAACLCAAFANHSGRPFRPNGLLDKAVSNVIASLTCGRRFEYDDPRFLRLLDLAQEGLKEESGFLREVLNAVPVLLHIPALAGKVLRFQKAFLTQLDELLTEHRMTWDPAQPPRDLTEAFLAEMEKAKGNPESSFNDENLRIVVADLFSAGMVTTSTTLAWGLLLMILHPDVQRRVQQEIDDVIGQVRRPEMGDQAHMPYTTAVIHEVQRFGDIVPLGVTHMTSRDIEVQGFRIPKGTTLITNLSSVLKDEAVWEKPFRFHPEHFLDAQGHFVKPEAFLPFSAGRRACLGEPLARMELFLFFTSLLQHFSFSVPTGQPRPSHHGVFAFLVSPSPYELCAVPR
Cytochrome P450 2C19, sequence (P33261 whole entry): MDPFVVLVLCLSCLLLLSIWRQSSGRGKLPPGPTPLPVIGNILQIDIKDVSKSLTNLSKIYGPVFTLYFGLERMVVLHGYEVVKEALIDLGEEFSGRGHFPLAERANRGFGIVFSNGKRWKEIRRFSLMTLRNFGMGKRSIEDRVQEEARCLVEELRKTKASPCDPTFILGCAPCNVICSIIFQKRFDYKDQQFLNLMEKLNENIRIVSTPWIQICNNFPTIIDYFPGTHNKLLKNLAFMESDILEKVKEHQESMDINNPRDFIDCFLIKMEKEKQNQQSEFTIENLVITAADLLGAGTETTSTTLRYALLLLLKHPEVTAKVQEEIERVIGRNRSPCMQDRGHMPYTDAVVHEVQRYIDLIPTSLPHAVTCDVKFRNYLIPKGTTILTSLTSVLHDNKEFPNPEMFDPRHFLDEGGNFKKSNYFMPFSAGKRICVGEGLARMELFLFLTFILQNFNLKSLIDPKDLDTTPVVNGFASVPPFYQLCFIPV
CYP3A4, sequence (P08684 whole entry): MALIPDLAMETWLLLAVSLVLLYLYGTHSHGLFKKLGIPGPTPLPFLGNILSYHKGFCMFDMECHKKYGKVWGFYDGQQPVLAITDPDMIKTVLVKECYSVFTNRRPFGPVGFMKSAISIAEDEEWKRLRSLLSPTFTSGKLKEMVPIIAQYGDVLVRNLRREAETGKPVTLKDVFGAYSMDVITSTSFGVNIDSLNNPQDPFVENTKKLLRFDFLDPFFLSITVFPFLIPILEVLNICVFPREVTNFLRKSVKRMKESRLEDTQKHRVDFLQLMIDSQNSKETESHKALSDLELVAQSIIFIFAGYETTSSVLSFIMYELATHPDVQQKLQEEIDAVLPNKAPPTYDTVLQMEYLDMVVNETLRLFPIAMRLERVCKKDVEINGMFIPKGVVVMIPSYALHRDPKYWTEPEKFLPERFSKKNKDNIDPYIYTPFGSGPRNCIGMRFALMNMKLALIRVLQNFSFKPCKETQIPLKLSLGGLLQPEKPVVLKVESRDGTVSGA
Cholesterol 24-hydroxylase, sequence (Q9Y6A2 whole entry, the tested form may be a part): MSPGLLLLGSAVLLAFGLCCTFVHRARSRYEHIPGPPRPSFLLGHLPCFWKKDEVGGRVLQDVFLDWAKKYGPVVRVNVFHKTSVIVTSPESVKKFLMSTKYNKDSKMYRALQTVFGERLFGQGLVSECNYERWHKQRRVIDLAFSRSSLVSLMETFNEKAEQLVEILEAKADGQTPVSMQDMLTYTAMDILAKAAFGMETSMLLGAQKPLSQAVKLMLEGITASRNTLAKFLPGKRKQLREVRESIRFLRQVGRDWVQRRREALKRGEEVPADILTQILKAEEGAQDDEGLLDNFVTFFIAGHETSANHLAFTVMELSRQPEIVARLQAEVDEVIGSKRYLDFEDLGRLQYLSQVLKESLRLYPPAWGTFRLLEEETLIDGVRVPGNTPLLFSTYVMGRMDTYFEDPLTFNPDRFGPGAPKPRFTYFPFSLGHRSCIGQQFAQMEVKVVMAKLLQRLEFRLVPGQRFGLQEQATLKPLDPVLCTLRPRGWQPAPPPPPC

In general, IC50 refers to the midpoint of a concentration-inhibition curve. For the compound `CC(=O)N1CCN(c2ccc(OCC3COC(Cn4ccnc4)(c4ccc(Cl)cc4Cl)O3)cc2)CC1` (stereo not given) [KETOCONAZOLE], the IC50 amounted to 340 nM in data set [1], 2500 nM in [2], 440 nM in data set [3] and 1400 nM in [4].

Broadly, the inhibition is the change of the read-out against control, counted positive when it falls. For orientation: inhibition in vivo means the change of the read-out against control, counted positive when it falls. `O=C(c1cccnc1-c1ccncc1)N1CCC(O)(Cc2ccccc2)CC1` [SOTICLESTAT]: the inhibition at 10 µM was -0.4% in data set [5], -6% in [12], 0.2% in data set [13] and -3.8% in data set [14]. Also, the IC50 in data set [6] is 7.4 nM; at Cytochrome P450 2C8, 62 µM; at Cytochrome P450 2C9, 19 µM; on Cytochrome P450 1A2, greater than 100 µM; at Cytochrome P450 2D6, greater than 100 µM; on Cytochrome P450 2C19 it was 14 µM. Moreover, at CYP3A4, the inhibition at 1 h, 10 µM turned out to be 28%. Further, the microsomal CLint at 1 µM in data set [7] was determined as 22 µL/min/mg. The Drug uptake entry in [8] is “Dose-Dependent Effect”. Moreover, the inhibition entry in the data set with Mus musculus [9] is “Dose-Dependent Effect”. Further, the inhibition in vivo at 10 mg/kg with Mus musculus [10] amounted to 33%. Further, in the data set with Mus musculus [11], the inhibition in vivo at 3 mg/kg amounted to 25%.
